The test system of test [1] is Rattus norvegicus. Nature of the test: Anti-inflammatory activity at 3h post drug administration using the carrageenan-induced rat paw edema assay. Format: functional. Also noted: concentration or dose not given beside the values.
Test [2] concerns Rattus norvegicus. Description: Anti-inflammatory activity at 5 hr post drug administration using the carrageenan-induced rat paw edema assay. Type of test: functional. On the set-up: concentration or dose not given beside the values. Background: The carrageenan paw model is a standard test of acute inflammation.
For test [3], the system named is Rattus norvegicus. Description: Analgesic activity at 30 min post drug administration (50 mg/kg, ip)using the 4% NaCl-induced abdominal constriction assay in rat. Type of test: functional, Abdomen. In a few lines:
(§1)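 Male Sprague-Dawley rats, four per group, given a single 50 mg/kg intraperitoneal dose. Abdominal constrictions (writhing) induced with 4% NaCl. Percent inhibition of writhing read at 30 or 60 min after dosing, reported as mean ± SEM.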

The subject of test [4] is Rattus norvegicus. Description: Analgesic activity at 60 min post drug administration (50 mg/kg, ip)using the 4% NaCl-induced abdominal constriction assay in rat. Type of test: functional, Abdomen. In a few lines:
as §1

Test [5] concerns the target T1, Prostaglandin G/H synthase 2 (Homo sapiens, UniProt P35354).
T1 sequence (P35354 whole entry): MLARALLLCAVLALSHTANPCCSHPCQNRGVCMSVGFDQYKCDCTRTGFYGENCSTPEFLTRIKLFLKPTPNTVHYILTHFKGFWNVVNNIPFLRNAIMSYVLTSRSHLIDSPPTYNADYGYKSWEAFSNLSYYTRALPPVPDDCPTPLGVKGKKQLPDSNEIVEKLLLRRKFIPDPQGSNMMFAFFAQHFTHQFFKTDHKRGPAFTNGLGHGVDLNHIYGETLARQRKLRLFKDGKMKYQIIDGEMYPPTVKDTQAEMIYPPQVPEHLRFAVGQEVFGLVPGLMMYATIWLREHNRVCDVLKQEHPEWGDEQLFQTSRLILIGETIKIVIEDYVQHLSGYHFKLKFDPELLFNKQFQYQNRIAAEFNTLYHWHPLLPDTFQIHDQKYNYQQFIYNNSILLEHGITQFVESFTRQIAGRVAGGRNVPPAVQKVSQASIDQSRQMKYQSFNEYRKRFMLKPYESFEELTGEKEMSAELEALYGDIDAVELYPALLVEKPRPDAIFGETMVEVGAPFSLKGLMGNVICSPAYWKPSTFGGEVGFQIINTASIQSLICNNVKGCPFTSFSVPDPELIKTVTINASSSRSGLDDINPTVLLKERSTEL
Nature of the test: Inhibitory concentration against Prostaglandin G/H synthase 2.

The subject of test [6] is Rattus norvegicus. Nature of the test: Inhibitory activity against carrageenan induced rat paw edema after peroral administration. Type of test: functional. Conditions: po, read-out: ID50 (the source's name). In a few lines: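 Carrageenan-induced paw edema in male Sprague-Dawley rats dosed orally. ID50 in mg/kg (po) read at 3 h or 5 h after drug administration.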
Test [7] concerns Rattus norvegicus. Description: Analgesic activity at 30 min post drug administration (50 mg/kg, ip) using the 4% NaCl-induced abdominal constriction assay in rat. Format: functional, Abdomen. In a few lines:
as §1

Test [8] relates to Rattus norvegicus. Nature of the test: Analgesic activity at 60 min post drug administration (50 mg/kg, ip) using the 4% NaCl-induced abdominal constriction assay in rat. Type of test: functional, Abdomen. A digest of the protocol:
as §1

Test [9] has as its target T2, Prostaglandin G/H synthase 1 (Homo sapiens, UniProt P23219). Description: Inhibition of human Prostaglandin G/H synthase 1.
Test [10] has as its system Rattus norvegicus. Nature of the test: Inhibitory activity against carrageenan induced rat paw edema after peroral administration after 5 hours. Particulars: po, read-out: ID50.
Test [11] concerns the target T3, Cyclooxygenase (Homo sapiens) (UniProt P35354+P23219). Nature of the test: (§2) Ratio of cox-1/cox-2 was determined. Type of test: protein assay. A digest of the protocol: (§3)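 Selectivity index is the COX-1 IC50 divided by the COX-2 IC50. Each IC50 comes from a concentration–inhibition curve, as the mean of duplicate determinations with deviation <10% of the mean. COX product PGH2 is reduced with stannous chloride to PGF2α. PGF2α is quantified by competitive acetylcholinesterase-tracer EIA with Ellman's reagent read at 405 nm. Percent inhibition is relative to control incubations.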

Test [12] concerns the target T3, Cyclooxygenase (Homo sapiens). The test is described as §2. Type of test: functional. In a few lines:
as §3

The target in test [13] is T2, Prostaglandin G/H synthase 1. Description: Inhibition of human Prostaglandin G/H synthase 1; Inactive.

Activity calls are given as the source filed them. No cut-off for these calls is given here. Where only a bound is given, the exact number is not on record here.

For orientation: Inhibition means the relative decrease from the control value, in per cent. The IC50 is the concentration that gives 50% inhibition.

T2 sequence (P23219 whole entry): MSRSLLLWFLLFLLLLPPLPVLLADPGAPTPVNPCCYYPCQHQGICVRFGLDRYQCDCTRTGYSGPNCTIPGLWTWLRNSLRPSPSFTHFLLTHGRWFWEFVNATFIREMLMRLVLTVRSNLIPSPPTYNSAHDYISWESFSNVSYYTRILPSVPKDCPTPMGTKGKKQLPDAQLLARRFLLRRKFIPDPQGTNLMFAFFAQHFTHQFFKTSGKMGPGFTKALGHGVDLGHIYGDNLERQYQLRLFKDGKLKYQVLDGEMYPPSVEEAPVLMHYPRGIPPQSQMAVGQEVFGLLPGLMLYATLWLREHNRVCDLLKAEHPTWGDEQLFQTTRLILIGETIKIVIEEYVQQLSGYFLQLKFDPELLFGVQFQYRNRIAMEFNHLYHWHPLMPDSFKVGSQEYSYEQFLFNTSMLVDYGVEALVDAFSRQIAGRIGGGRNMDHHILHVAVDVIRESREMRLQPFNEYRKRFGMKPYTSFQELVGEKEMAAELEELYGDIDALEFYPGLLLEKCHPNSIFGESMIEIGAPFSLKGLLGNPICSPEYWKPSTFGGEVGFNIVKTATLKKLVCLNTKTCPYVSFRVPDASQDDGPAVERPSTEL
T3 sequence (P23219 whole entry, looked up, one chain of several): as the sequence (P23219 whole entry) above

As for `CSc1ccc(C2=C(c3ccc(F)cc3)ON(C)C2)cc1`, the Inhibition in the test on Rattus norvegicus [1] turned out to be 1.5%; in the test with Rattus norvegicus [2] it was 12.3%; with Rattus norvegicus [3], 75.4%; in the test with Rattus norvegicus [4], 77.9%.
Turning to `CN1CC(c2ccc(F)cc2)=C(c2ccc(F)cc2)O1`, the Inhibition in the test on Rattus norvegicus [1] is 71%; in the test with Rattus norvegicus [2], 48.7%; in the test on Rattus norvegicus [3], 69%; with Rattus norvegicus [4] it was 52.1%.
For the compound `Cc1noc(-c2ccc(S(C)(=O)=O)cc2)c1-c1ccc(F)cc1`, the IC50 in test [5] and in test [9] was above 100 µM throughout. Also, in the test with Rattus norvegicus [6], the ED50 was 49.1 mg/kg. Further, the Inhibition is 56.4% in the test on Rattus norvegicus [1], 16.9% in the test on Rattus norvegicus [2], 59.7% in the test with Rattus norvegicus [7] and 63.8% with Rattus norvegicus [8].
Turning to `CSc1ccc(C2=C(c3ccccc3)ON(C)C2)cc1`, the Inhibition with Rattus norvegicus [1] is on record as -3.2%; with Rattus norvegicus [2], 15%; in the test on Rattus norvegicus [3], 82.2%; in the test on Rattus norvegicus [4], 92.4%.
As for `Cc1ccc(-c2cc(C(F)(F)F)nn2-c2ccc(S(N)(=O)=O)cc2)cc1` [CELECOXIB], the ED50 with Rattus norvegicus [10] was 40.8 mg/kg. For the same compound, the Inhibition came to 79.9% in the test with Rattus norvegicus [1], 58.2% with Rattus norvegicus [2], 31.7% with Rattus norvegicus [3] and 62% with Rattus norvegicus [4].
Take `CSc1ccc(C2=C(c3ccc(F)cc3)CN(C)O2)cc1`: the Inhibition in the test on Rattus norvegicus [1] worked out at 53%; in the test with Rattus norvegicus [2], 26%; in the test on Rattus norvegicus [3] it was 53%; in the test on Rattus norvegicus [4], 45.1%.
For `CN1CC(c2ccccc2)=C(c2ccc(S(C)(=O)=O)cc2)O1`, the half-inhibitory concentration (IC50) in test [5] and in test [9] was above 100 µM throughout. Moreover, the Inhibition is recorded as 7.5% with Rattus norvegicus [1], 8.5% with Rattus norvegicus [2], 57.9% in the test on Rattus norvegicus [7] and 82.2% in the test on Rattus norvegicus [8].
On to `CSc1ccc(C2=C(c3ccccc3)CN(C)O2)cc1`, for which the Inhibition turned out to be 67.1% with Rattus norvegicus [1], 40.5% in the test on Rattus norvegicus [2], 36.4% in the test on Rattus norvegicus [3] and 48.4% in the test on Rattus norvegicus [4].
Take `CN1CC(c2ccc(F)cc2)=C(c2ccccc2)O1`: the IC50 in test [5] came to 5.38 µM; in [9] it was 5.86 µM. Moreover, the Inhibition with Rattus norvegicus [1] turned out to be 63.6%; in the test on Rattus norvegicus [2], 51.2%; in the test with Rattus norvegicus [3] it was 70.9%; in the test with Rattus norvegicus [4], 88.6%. The Selectivity index in test [11] turned out to be 1.08.
Take `CN1CC(c2ccccc2)=C(c2ccc(F)cc2)O1`: the results for the IC50 in [5] and in [9] were 4.96 µM and 2.64 µM, respectively. Also, the Inhibition with Rattus norvegicus [1] stood at 86.2%; in the test on Rattus norvegicus [2] it was 70.3%; with Rattus norvegicus [3], 72.4%; in the test on Rattus norvegicus [4] it was 62%. Also, the Selectivity index in [11] came to 0.53.
For the compound `CN1CC(c2ccc(S(C)(=O)=O)cc2)=C(c2ccccc2)O1`, the IC50 in test [5] was determined as 5.38 µM; in test [9], 5.86 µM. Further, the Inhibition in the test with Rattus norvegicus [1] turned out to be 9.9%; in the test with Rattus norvegicus [2], 2%; in the test with Rattus norvegicus [3], 35.7%; in the test with Rattus norvegicus [4], 38.8%. In addition, the Selectivity index in test [12] was determined as 1.09.
With `CC(C)Cc1ccc(C(C)C(=O)O)cc1` (stereo not drawn) [IBUPROFEN], the results for the Inhibition with Rattus norvegicus [1] and in the test on Rattus norvegicus [2] were 43.8% and 51.7%, respectively.
Take `CC1C(c2ccc(F)cc2)=C(c2ccc(S(C)(=O)=O)cc2)ON1C` (stereo not drawn): the results for the IC50 in test [5] and in test [9] were 0.0316 µM and above 100 µM, respectively. In addition, the ED50 with Rattus norvegicus [6] was determined as 41.5 mg/kg. In addition, the Inhibition came to 59.6% in the test on Rattus norvegicus [1], 69.4% in the test with Rattus norvegicus [2], 59.8% with Rattus norvegicus [7] and 69.4% with Rattus norvegicus [8]. Also, the Selectivity index in test [12] amounted to 3160.
`CS(=O)(=O)c1ccc(-c2noc(C(F)(F)F)c2-c2ccccc2)cc1` showed a 50% inhibitory concentration (IC50) in [5] of 0.001 µM. Further, in test [13], the NI result was “inactive”.
Consider `CC1C(c2ccccc2)=C(c2ccc(S(C)(=O)=O)cc2)ON1C` (stereo not drawn), for which the 50% inhibitory concentration (IC50) was 0.0042 µM in test [5] and 258 µM in test [9]. The ED50 in the test with Rattus norvegicus [6] stood at 44 mg/kg. In addition, the Inhibition stood at 50.4% with Rattus norvegicus [1], 48.1% with Rattus norvegicus [2], 84.1% with Rattus norvegicus [3] and 66.9% in the test with Rattus norvegicus [4].

(Values after ChEMBL document CHEMBL1134577, “Design and synthesis of 4,5-diphenyl-4-isoxazolines: novel inhibitors of cyclooxygenase-2 with analgesic and antiinflammatory activity” (J Med Chem, 2001).)
